From ChEMBL document CHEMBL1140709, “Design, synthesis, and biological evaluation of (E)-styrylbenzylsulfones as novel anticancer agents” (J Med Chem, 2008)
Active and inactive are the calls of the source. The rule behind the calls is not given here.

Tests used:
BT-20 [1] = test: Antitumor activity against ER-negative human BT20 xenografted athymic NCR-nu/nu mouse at 25 mg/kg, ip for every 4 days after 22 days; settings: route intraperitoneal
MCF7 = test: Antitumor activity against ER-positive human MCF7 cells by trypan blue exclusion assay; type: functional, cell-based
Procedure, shortened: (§1)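 Tumour cells were grown in DMEM or RPMI with 10% fetal bovine serum and 1 unit/mL penicillin-streptomycin. They were seeded in six-well dishes at 1.0 × 10⁵ cells/mL/well, and compound was added 24 h later over a range of concentrations. After 96 h of exposure, viable cells in duplicate wells were counted by trypan blue exclusion.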

[2] = Antitumor activity against human RF48 cells by trypan blue exclusion assay; type: functional, cell-based
Procedure, shortened: as §1

HUVEC = test: Cell cycle arrest in HUVEC cells by accumulation at G1 phase by FACS analysis; type: functional, cell-based; settings: Homo sapiens
Procedure, shortened: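 HUVEC were exposed to 20 nM compound in medium with 10% fetal bovine serum. At 24 h intervals, cells were fixed, stained with propidium iodide and analysed for DNA content by flow cytometry.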

BT-20 [3] = test: Antitumor activity against ER-negative human BT20 xenografted athymic NCR-nu/nu mouse at 50 mg/kg, ip every 2 days after 22 days; settings: route intraperitoneal
[4] = Antitumor activity against human Namalwa cells by trypan blue exclusion assay; type: functional, cell-based; settings: NAMALVA
Procedure, shortened: as §1

DU-145 [5] = test: Antitumor activity against AR-negative human DU145 cells by trypan blue exclusion assay; type: functional, cell-based
Procedure, shortened: as §1

[6] = Antitumor activity against human RF1 cells by trypan blue exclusion assay; type: functional, cell-based
Procedure, shortened: as §1

OVCAR-3 = test: Antitumor activity against human OVCAR-3 cells by trypan blue exclusion assay; type: functional, cell-based
Procedure, shortened: as §1

A549 = test: Antitumor activity against human A549 cells by trypan blue exclusion assay; type: functional, cell-based
Procedure, shortened: as §1

[7] = Antitumor activity against human MES-SA cells by trypan blue exclusion assay; type: functional, cell-based
Procedure, shortened: as §1

[8] = Antitumor activity against human H187 cells by trypan blue exclusion assay; type: functional, cell-based; settings: NCI-H187
Procedure, shortened: as §1

CCRF-CEM [9] = test: (§2) Antitumor activity against human CEM cells by trypan blue exclusion assay; type: functional, cell-based
Procedure, shortened: as §1

[10] = Antitumor activity against human U87 cells by trypan blue exclusion assay; type: functional, cell-based, U-87MG ATCC; settings: U-87 MG
Procedure, shortened: as §1

HCT-15 = test: Antitumor activity against human HCT15 cells by trypan blue exclusion assay; type: functional, cell-based
Procedure, shortened: as §1

DLD-1 = test: Antitumor activity against human DLD1 cells by trypan blue exclusion assay; type: functional, cell-based
Procedure, shortened: as §1

AGS = test: Antitumor activity against human AGS cells by trypan blue exclusion assay; type: functional, cell-based
Procedure, shortened: as §1

COLO 205 = test: Antitumor activity against human COLO205 cells by trypan blue exclusion assay; type: functional, cell-based
Procedure, shortened: as §1

PC-3 = test: Antitumor activity against […] human PC3 cells by trypan blue exclusion assay; type: functional, cell-based
Procedure, shortened: as §1

[11] = Antitumor activity against human multidrug-resistant MES-SA/DX5 cells by trypan blue exclusion assay; type: functional, cell-based
Procedure, shortened: as §1

CCRF-CEM [12] = test: as §2; type: functional, cell-based; remark: listed apart in the source
Procedure, shortened: as §1

MOLT-4 = test: Antitumor activity against human MOLT4 cells by trypan blue exclusion assay; type: functional, cell-based
Procedure, shortened: as §1

Daudi = test: Antitumor activity against human Daudi cells by trypan blue exclusion assay; type: functional, cell-based
Procedure, shortened: as §1

BT-20 [13] = test: Antitumor activity against human BT20 xenografted athymic NCR-nu/nu mouse at 50 mg/kg, ip after 22 days
T47D = test: Antitumor activity against ER-positive human T47D cells by trypan blue exclusion assay; type: functional, cell-based
Procedure, shortened: as §1

BT-20 [14] = test: Antitumor activity against human BT20 cells by trypan blue exclusion assay; type: functional, cell-based
Procedure, shortened: as §1

[15] = Antitumor activity against human H157 cells by trypan blue exclusion assay; type: functional, cell-based; settings: NCI-H157
Procedure, shortened: as §1

SK-MEL-28 = test: Antitumor activity against human SK-MEL-28 cells by trypan blue exclusion assay; type: functional, cell-based
Procedure, shortened: as §1

MIA PaCa-2 [16] = test: Antitumor activity against human MiaPaCa2 cells by trypan blue exclusion assay; type: functional, cell-based
Procedure, shortened: as §1

[17] = Antitumor activity against human N417 cells by trypan blue exclusion assay; type: functional, cell-based
Procedure, shortened: as §1

Raji = test: Antitumor activity against human Raji cells by trypan blue exclusion assay; type: functional, cell-based
Procedure, shortened: as §1

CEM/C2 = test: Antitumor activity against human multidrug-resistant CEM/C2 cells by trypan blue exclusion assay; type: functional, cell-based
Procedure, shortened: as §1

Mus musculus [18] = test: Hematotoxicity in CD1 mouse at 100 mg/kg, iv; type: organism-based; design: dose 100 mg/kg, route intravenous; settings: in vivo
Procedure, shortened: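 CD-1 mice received 200 µL iv of PBS or drug (10 mg/mL; 100 mg/kg). Bone marrow was taken from femur and tibia 12, 24 or 48 h later. Cells were cultured in duplicate in methylcellulose with stem cell factor 50 ng/mL, IL-3 10 ng/mL, IL-6 10 ng/mL, transferrin 200 µg/mL and erythropoietin 3 units/mL. Total, myeloid and lymphoid colony-forming units were counted after 1 week.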

BT-20 [19] = test: Growth inhibition of human BT20 after 3 weeks by soft agar colony formation assay; type: functional, cell-based
Procedure, shortened: (§3)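 Noble agar: 0.8% bottom layer; cells (1.0 × 10⁵ for MIA-PaCa-2) in medium with compound at various concentrations, mixed into 0.4% top agar. Each concentration in triplicate; 3 weeks at 37 °C, 5% CO₂. Stained with 0.05% nitroblue tetrazolium for 48 h and colonies photographed.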

Rattus norvegicus [20] = test: Effect on liver damage in rat at 100 mg/kg, iv; type: ADME, organism-based; design: dose 100 mg/kg, route intravenous; settings: in vivo
Procedure, shortened: (§4)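 Rats were given the water-soluble phosphate form iv in single-dose and repeat-dose (28 daily injections) toxicology studies, with biochemical and cellular analysis.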

Rattus norvegicus [21] = test: Hematotoxicity in rat at 100 mg/kg, iv; type: organism-based; design: dose 100 mg/kg, route intravenous; settings: in vivo
Procedure, shortened: as §4

Rattus norvegicus [22] = test: Neurotoxicity in rat at 100 mg/kg, iv; type: toxicity, organism-based; design: dose 100 mg/kg, route intravenous; settings: in vivo
Procedure, shortened: as §4

DU-145 [23] = test: Growth inhibition of human DU145 after 3 weeks by soft agar colony formation assay; type: functional, cell-based
Procedure, shortened: as §3

MIA PaCa-2 [24] = test: Growth inhibition of human MiaPaCa2 cells after 3 weeks by soft agar colony formation assay; type: functional, cell-based
Procedure, shortened: as §3

Mus musculus [25] = test: Effect on liver damage in CD1 mouse at 100 mg/kg, iv; type: ADME, organism-based; design: dose 100 mg/kg, route intravenous; settings: in vivo
Mus musculus [26] = test: Neurotoxicity in CD1 mouse at 100 mg/kg, iv; type: toxicity, organism-based; design: dose 100 mg/kg, route intravenous; settings: in vivo
SW480 = test: Antitumor activity against human SW480 cells by trypan blue exclusion assay; type: functional, cell-based
Procedure, shortened: as §1

SK-OV-3 = test: Antitumor activity against human SKOV3 cells by trypan blue exclusion assay; type: functional, cell-based
Procedure, shortened: as §1

2008 = test: Antitumor activity against human 2008 cells by trypan blue exclusion assay; type: functional, cell-based
Procedure, shortened: as §1

[27] = Antitumor activity against human multidrug-resistant 2008/17/4 cells by trypan blue exclusion assay; type: functional
Procedure, shortened: as §1

K562 = test: Antitumor activity against human K562 cells by trypan blue exclusion assay; type: functional, cell-based
Procedure, shortened: as §1

HCT-116 = test: Antitumor activity against human HCT116 cells by trypan blue exclusion assay; type: functional, cell-based
Procedure, shortened: as §1

| Compound | IC50 (MCF7) [nM] | IC50 [2] [nM] | Activity (HUVEC) | IC50 [4] [nM] | IC50 (DU-145 [5]) [nM] | IC50 [6] [nM] | IC50 (OVCAR-3) [nM] | IC50 (A549) [nM] | IC50 [7] [nM] | IC50 [8] [nM] | IC50 (CCRF-CEM [9]) [nM] | IC50 [10] [nM] | IC50 (HCT-15) [nM] | IC50 (DLD-1) [nM] | IC50 (AGS) [nM] | IC50 (COLO 205) [nM] | IC50 (PC-3) [nM] | IC50 [11] [nM] | IC50 (BT-20 [14]) [nM] | IC50 [15] [nM] | further results |
| --- | --- | --- | --- | --- | --- | --- | --- | --- | --- | --- | --- | --- | --- | --- | --- | --- | --- | --- | --- | --- | --- |
| COc1ccc(CS(=O)(=O)/C=C/c2c(OC)cc(OC)cc2OC)cc1 | 3 | 10 | Active | 15 | 25 | 8 | 8 | 20 | 10 | 15 | 30 | 40 | 20 | 40 | 20 | 15 | 30 | 10 | 20 | 30 | Activity (BT-20 [1]): 74 mm3; Activity (BT-20 [3]): 67.5 mm3; IC50 (CCRF-CEM [12]): 30 nM; IC50 (MOLT-4): 9 nM; IC50 (Daudi): 8 nM; Activity (BT-20 [13]): Active; IC50 (T47D): 25 nM; IC50 (SK-MEL-28): 40 nM; IC50 (MIA PaCa-2 [16]): 8 nM; IC50 [17]: 8 nM; IC50 (Raji): 9 nM; IC50 (CEM/C2): 10 nM |
| COc1cc(OC)c(/C=C/S(=O)(=O)Cc2ccc(OC)c(OP(=O)([O-])O)c2)c(OC)c1.[Na+] | – | – | – | – | 2.5 | – | – | – | – | – | – | – | – | 7 | – | – | – | – | 5 | 7 | Activity (Mus musculus [18]): Non-toxic; Activity (BT-20 [19]): Dose-dependent effect; Activity (Rattus norvegicus [20]): Non-toxic; Activity (Rattus norvegicus [21]): Non-toxic; Activity (BT-20 [13]): Active; Activity (Rattus norvegicus [22]): Non-toxic; Activity (DU-145 [23]): Dose-dependent effect; Activity (MIA PaCa-2 [24]): Dose-dependent effect; Activity (Mus musculus [25]): Non-toxic; Activity (Mus musculus [26]): Non-toxic |
| COc1cc(OC)c(/C=C/S(=O)(=O)Cc2ccc(OC)c(O)c2)c(OC)c1 | 4 | 5 | Active | 6 | 3 | 6 | 6 | 10 | 6 | 7 | 9 | 7 | 8 | 3 | 7 | 9 | 8 | 5 | 10 | 4 | IC50 (SW480): 7 nM; IC50 (SK-OV-3): 6 nM; IC50 2008: 5 nM; Activity (BT-20 [19]): Dose-dependent effect; IC50 (CCRF-CEM [12]): 10 nM; IC50 [27]: 4 nM; IC50 (MOLT-4): 5 nM; IC50 (Daudi): 7 nM; IC50 (T47D): 6 nM; IC50 (K562): 4 nM; Activity (DU-145 [23]): Dose-dependent effect; Activity (MIA PaCa-2 [24]): Dose-dependent effect; IC50 (SK-MEL-28): 7 nM; IC50 (MIA PaCa-2 [16]): 4 nM; IC50 [17]: 5 nM; IC50 (Raji): 4 nM; IC50 (HCT-116): 9 nM; IC50 (CEM/C2): 10 nM |
